Data taken from ChEMBL document CHEMBL1152409, “Constituents of the moss Polytrichum commune” (J Nat Prod, 2009).

Key:
Assay type in all cases: functional, cell-based
[1] = tested on: A549; test: Cytotoxicity against human A549 cells after 24 hrs by MTT assay; details: A549, 24 h
Method in brief: (§1)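 Cell lines from ATCC were seeded at 3000 cells per well and exposed to a range of compound concentrations 24 h after seeding. Treatment lasted 24 h. MTT was then added and plates were incubated for a further 24 h. Viability was read as absorbance at 570 nm, and IC50 was determined.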

[2] = tested on: HepG2; test: Cytotoxicity against human HepG2 cells after 24 hrs by MTT assay; details: HepG2, 24 h; method in brief: as §1
[3] = tested on: LoVo; test: Cytotoxicity against human LoVo cells after 24 hrs by MTT assay; method in brief: as §1
[4] = tested on: MDA-MB-435; test: Cytotoxicity against human MDA-MB-435 cells after 24 hrs by MTT assay; details: MDA-MB-435, 24 h; method in brief: as §1
[5] = Cytotoxicity against human cells 6T-CEM after 24 hrs by MTT assay; method in brief: as §1

Measured: IC50

O=C1C[C@@H](c2ccccc2)Oc2cc(O)cc(/C=C\c3ccccc3)c21 [COMMUNIN A]
> 5 mg/L: all assays above

O=C1C[C@@H]2c3ccccc3O[C@H]3c4ccc(O)cc4-c4c(O)cc(O)c1c4[C@H]23 [OHIOENSIN H]
> 5 mg/L: all assays above

O=C1C[C@@H](c2ccccc2)Oc2cc(O)cc(/C=C/c3ccccc3)c21 [COMMUNIN B]
> 5 mg/L: all assays above
